# Shown are actives, neighbours in structure and some others; about 3.8% of the full set was active somewhere.
# MPTP inh – blocks calcium-induced mitochondrial swelling | isolated mouse mitochondria, Ca2+ swelling absorbance, 30 min | inhibition, % at 10 µM | 1.4% of 360,000 active;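 active means inhibition of 50% or more, scaled per plate between neutral and stimulator controls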;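 further: 0% = DMSO wells given calcium and 100% = 1 mM EGTA wells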
# Beta2AR agonist – agonists of human beta-2 adrenergic receptor inducing internalization. P07550. Am2.2-beta2AR cells, FAP receptor internalization, flow cytometry. response, % (concentration not given with the values). 0.43% of 340,000 active. AID 504454;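 active means response above a set limit, near 3 SD of response in nonfluorescent compounds, cut at about 42% in these data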
# Target sequence (P07550 whole entry, looked up): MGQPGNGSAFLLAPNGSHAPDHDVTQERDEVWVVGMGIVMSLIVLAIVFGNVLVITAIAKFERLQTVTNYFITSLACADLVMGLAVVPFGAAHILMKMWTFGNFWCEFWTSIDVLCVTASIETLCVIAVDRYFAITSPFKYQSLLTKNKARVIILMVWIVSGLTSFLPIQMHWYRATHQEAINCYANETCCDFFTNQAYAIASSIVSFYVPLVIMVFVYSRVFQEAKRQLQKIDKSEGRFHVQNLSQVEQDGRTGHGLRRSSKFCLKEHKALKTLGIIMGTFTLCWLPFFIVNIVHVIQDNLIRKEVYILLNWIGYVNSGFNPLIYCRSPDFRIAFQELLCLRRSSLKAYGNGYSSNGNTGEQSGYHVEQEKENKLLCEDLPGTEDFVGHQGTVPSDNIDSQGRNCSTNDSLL
# T cell modulator – modulates CD8 T cell binding to vesicles. response (vesicle binding), % at 7 µM. 2C CD8+ T cell-vesicle binding, flow cytometry; hits give low values. 0.068% of 330,000 active. AID 2052;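 active means response, share of CD8 T cells binding vesicles, and their 90th percentile fluorescence all below set limits, cut at about 80% in these data, passing the limit was not always enough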;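 further: values below 100% mean blocked vesicle binding to the CD8+ T cells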
#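 Incubation: binding step 1.5 h, 37 °C, antibody labelling 20 min, ice; system: murine 2C transgenic CD8+ T lymphocytes; technique: cytometric PE anti-B7-1 and Alexa647 anti-CD8 signals after 1% paraformaldehyde fixation; also added: QL9-charged Drosophila Ld/ICAM-1/B7-1 vesicles; control set: naked versus QL9-loaded vesicles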
# Exocytosis inh – lytic granule exocytosis inhibition | TALL-104 LAMP-1 surface exposure, flow cytometry; cells stimulated with thapsigargin and PMA | inhibition, % at 10 µM | 0.66% of 360,000 active;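 active means inhibition above about 55%, limit read from the data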
# rCAG binder – binds r(CAG) RNA repeats. r(CAG) RNA repeat, TO-PRO-1 dye displacement fluorescence. inhibition, % at 3 µM. 1.3% of 370,000 active. AID 651821;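 active means inhibition above the plate cutoff, the mean of all test compounds on that plate plus 3 SD, cut at about 35% in these data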;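 further: 0% = DMSO alone and 100% = 100 µM mitoxantrone as full dye displacement; higher means more dye released from RNA so lower well fluorescence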
# V-ATPase pH – yeast V-ATPase proton transport regulation by pHLuorin | S. cerevisiae, pHLuorin cytosolic pH fluorescence | response, % at 10 µM | 0.37% of 350,000 active | AID 504577; in the data active means response mostly above about 7.3%, no sharp cut-off; inactive means mostly below about 5.4%; further: actives read high
# Granule exo CP1 – blocks lytic granule exocytosis. TALL-104 cells, LAMP-1 externalization, flow cytometry; stimulated with PMA plus thapsigargin. 11% of 1,500 active. shares compounds with Exocytosis inh. inhibition, % at 10 µM; in the data active means inhibition above about 60%;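 further: 0% = stimulated vehicle wells and 100% = unstimulated wells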
# * hit, by the source's call; i = inactive; nt = no result given.
SMILES,MPTP inh,Beta2AR agonist,T cell modulator,Exocytosis inh,rCAG binder,V-ATPase pH,Granule exo CP1
CCN(CC)CCOc1ccc(Br)cc1,-2,3,427,-7,-3,6,nt
COC(=O)C[C@H]1CC[C@@H]2[C@H](COc3ccc(NC(=O)NCc4ccccc4)cc3C(=O)N2C)O1,nt,nt,nt,nt,1,nt,nt
C#CCN1CC(N(C)CCOC(=O)CCCc2ccccc2)CS1(=O)=O (stereo not drawn),nt,nt,nt,nt,2,nt,nt
C[C@H]1COc2cccc(F)c2S(=O)(=O)N1C,nt,nt,nt,nt,2,nt,nt
c1ccc(COc2ccc(-c3cc4nc(NCCN5CCOCC5)ccn4n3)cc2)cc1,2,nt,nt,61*,6,nt,15
COc1cccc(CO[C@H]2C=C[C@@H](c3ccccc3)O[C@@H]2CO)c1,nt,nt,nt,nt,5,nt,nt
Oc1ccccc1CN1CCCC(N2CCN(c3cccc(C(F)(F)F)c3)CC2)C1 (stereo not drawn),1,4,330,68*,0,6,-11
Cc1ccc2c(Cl)cc(Cl)c(OCc3c(C)noc3C)c2n1,1,-7,467,59*,1,-2,-4
CCOC(=O)Cc1csc(SCn2nnc3ccccc3c2=O)n1,-5,-6,558,-1,0,0,nt
CN(c1ccccc1)S(=O)(=O)c1ccc(Cl)c(C(=O)Nc2ccc(N3CCOCC3)cc2)c1,0,-1,239,0,4,0,nt
Cc1nc2ccc([N+](=O)[O-])cc2nc1C,3,2,i,10,-4,0,nt
CCN(CC(=O)NCc1cccs1)C(=O)c1cccc(S(=O)(=O)N2CCc3ccccc32)c1,1,-1,425,65*,-3,0,-13
CCC(CO)Nc1cccc2c1S(=O)(=O)N(Cc1cn(Cc3ccc(Cl)cc3)nn1)Cc1ccccc1O2 (stereo not drawn),nt,nt,nt,nt,5,nt,nt
Fc1cccc(Cc2c(-c3ccco3)nc3c4ccccc4ccn23)c1,-2,nt,nt,87*,13,nt,31
CCN(CC)CCCNC(=S)N1CCN(c2nc(-c3ccccc3)cs2)CC1,4,30,169,83*,4,2,-3
COc1cc(/C=N/NC(=O)c2cccc3ccccc23)cc(OC)c1O,-1,2,604,3,-1,5,nt
C=CCC[C@@H](Cc1ccc(F)cc1)C(=O)OC[C@H](C)NC(=O)[C@@H](CC=C)CC(=O)N[C@@H](CO)Cc1ccccc1,2,5,i,11,-3,2,nt
CC(=O)N[C@@H]1C[C@@H]2O[C@H](CO)CC[C@@H]2O[C@@H]1CCc1ccc(C#CC2(O)CCCC2)cc1,nt,nt,nt,nt,-1,nt,nt
CCOc1ccc(C(=O)Nc2ccc3nc(N4CCN(CC)CC4)cc(C)c3c2)cc1,-1,17,165,63*,-6,-9,-6
Cc1ccc(-c2nc(C(=O)NCCCN3CCOCC3)cc3c2[nH]c2ccccc23)cc1,-1,-26,407,56*,16,0,18
COC(=O)c1ccc(OCC(O)CN2CCc3cc(OC)c(OC)cc3C2c2ccccc2)cc1 (stereo not drawn),2,-3,526,74*,0,1,-12
CCC(C(=O)NCCCN(CC)Cc1ccccc1)n1nc(C)c2sc3ccccc3c2c1=O (stereo not drawn),2,7,217,58*,-7,-1,-5
O=C(NC1CCCC1)C1C(c2ccc(C(F)(F)F)cc2)=Nc2ccccc2N1C(=O)c1cc2ccccc2[nH]1 (stereo not drawn),1,nt,nt,70*,11,nt,-15
COc1cc(/C=C2\SC(=S)N(NS(=O)(=O)c3ccc(C)cc3)C2=O)cc(OC)c1OC,3,22,309,0,6,6,nt
O=C(CNC(=O)c1cccs1)N/N=C/c1ccc(O)cc1O,1,2,72,0,-1,-3,nt
SMILES,MPTP inh,Beta2AR agonist,T cell modulator,Exocytosis inh,rCAG binder,V-ATPase pH,Granule exo CP1
CCn1cc(CN2CCc3c([nH]c4ccccc34)C2c2cccc(OC)c2OC)c(C)n1 (stereo not drawn),0,-7,292,59*,-5,1,-5
COCCNc1nc(NCc2cccc(OC)c2)c2sc(-c3ccccc3)cc2n1,5,nt,nt,76*,4,nt,99*
O=C(N1CCOCC1)N1CC[C@H]2[C@H](CCCN2Cc2ccccc2)C1,nt,nt,nt,nt,0,nt,nt
Cc1ccc(C)n1-c1nn(S(=O)(=O)c2ccccc2)c2cccc(F)c12,2,-1,415,56*,0,3,-12
Cc1ccccc1Nc1nc(N)nc(COC(=O)c2ccc(S(=O)(=O)N(C)C)cc2)n1,1,-4,199,63*,2,-3,-13
Cc1nnc(C)n1N=Cc1ccc(Cl)c([N+](=O)[O-])c1,nt,nt,nt,nt,1,nt,nt
O=C(c1ccccc1)N1CCC2CCN(CCc3ccccc3)CC21 (stereo not drawn),nt,nt,nt,nt,2,nt,nt
O=C(Nc1ccc(-c2cn3ccccc3n2)cc1)c1cccs1,1,6,136,72*,1,0,48
O=c1c2ccc(F)cc2sn1-c1ccccc1,6,nt,nt,71*,0,0,100*
Cc1oc(-c2ccc(F)cc2)nc1CN1CCCC(C(=O)N2CCOCC2)C1 (stereo not drawn),-2,-5,nt,-2,-2,6,nt
Cc1c(C(=O)OCC(=O)Nc2cccc(S(N)(=O)=O)c2)oc2c1ccc1ccccc12,4,-3,164,88*,31,-1,93*
COc1ccc(-c2cc(NC=O)c3ncc(-c4cccc(OC)c4)n3c2)cc1,1,nt,nt,63*,13,nt,74*
COc1ccc(CN2CCCC(N3CCN(c4cccc(Cl)c4)CC3)C2)cc1OC (stereo not drawn),0,-3,202,67*,-6,1,-15
Cc1nc(N2CCN(S(=O)(=O)c3ccc(F)cc3)CC2)c2c(C)c(C)sc2n1,0,1,482,-2,-2,4,nt
COc1ccc(CNC(=O)C(c2ccc(C)o2)N(Cc2cccs2)C(=O)Cc2cccs2)cc1 (stereo not drawn),-2,9,20,77*,0,7,8
COc1cc(CN2CCCC(C(=O)c3ccc4c5c(cccc35)CC4)C2)cc(OC)c1O (stereo not drawn),-1,14,146,73*,2,1,2
Cc1ccc(NC(=O)CC2SC3=NCCCN3C2=O)c(C)c1 (stereo not drawn),4,-8,548,67*,11,3,-12
c1ccc(CNc2nc(NCC3CC3)nc3cc(-c4ccccc4)sc23)cc1,47,nt,nt,71*,8,nt,95*
O=C(NCc1ccccc1)[C@@H]1CCCN1C(=O)[C@H]1CCCN1C(=O)N1CCCCC1,nt,nt,nt,nt,2,nt,nt
CC1(C)CCC(=O)N(c2ccc(OC(F)(F)F)cc2)C1=O,0,0,248,-9,0,-3,nt
CSC1=NC(C)(C)C=C(/C=C/c2ccc(Cl)cc2Cl)N1,0,12,200,75*,1,-1,27
CC(C)[C@H](N)C(=O)N[C@H](C(=O)N1CCC2CCN(S(=O)(=O)c3ccccc3)CC21)C(C)C (stereo partly drawn),nt,nt,nt,nt,2,nt,nt
Cc1ccccc1N1CCN(C2=Nc3ccccc3Sc3ccccc32)CC1,nt,nt,nt,nt,6,nt,nt
